What is called Vmax is the top rate of the reaction or transport when substrate is in excess.

We go through 3 compounds from ChEMBL document CHEMBL2424527, “Doxorubicin-antioxidant co-drugs” (Bioorg Med Chem Lett, 2013).

Active and inactive are the calls of the source. The rule behind the calls is not given here.

Data set [1] has as its system H9c2. In words: Antioxidant activity in rat H9c2 cells assessed as intracellular malonyldialdehyde level at 5 umol/L after 24 hrs by spectrofluorimetry. Format: functional, cell-based.
The subject of data set [2] is H9c2. In words: Antioxidant activity in rat H9c2 cells assessed as intramitochondrial ROS level at 5 umol/L after 24 hrs by DCFDA-AM staining-based spectrofluorimetry. Type of data set: functional, cell-based. Summed up:
(§1)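 Mitochondria freshly isolated from cells grown 24 h with 5 μmol/L compound. DCFDA-AM loading and fluorescence read (ex 490/em 530 nm) as for whole cells, blank subtracted. Values expressed as nmol/mg mitochondrial protein. Measured in duplicate; means ± SD.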

The species named for the next data set is Homo sapiens. Description: Inhibition of human topoisomerase 2 using supercoiled pHOT1 as substrate at 1 to 50 umol/L by agarose gel electrophoresis. The method, boiled down:
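Purified human topoisomerase II incubated with supercoiled pHOT1 plasmid and drug at 1, 5, 25, 50 μmol/L, using a commercial topoisomerase II drug screening kit. Etoposide at 5, 50, 100 μmol/L served as positive control.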

Data set [3] concerns MCF7. Description: Antioxidant activity in human MCF7 cells assessed as intracellular ROS level at 5 umol/L after 24 hrs by DCFDA-AM staining-based spectrofluorimetry. Format: functional, cell-based. The method, boiled down:
(§2)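 Cells rinsed in PBS, loaded with 10 μmol/L DCFDA-AM for 10 min at 37°C, washed, resuspended in PBS. DCFH fluorescence read at ex 490/em 530 nm, cell-free blank subtracted, converted to nmol/mg cell protein by titration curve. Means ± SD; ANOVA with Tukey's test.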

The subject of data set [4] is MDA-MB-231. Description: Cytotoxicity against human MDA-MB-231 cells assessed as LDH release at 5 umol/L after 24 hrs. Format: functional, cell-based. The method, boiled down: (§3)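 Cells exposed 24 h to 5 μmol/L compound. Medium centrifuged 12,000 × g, 15 min; cells sonicated in 82.3 mmol/L triethanolamine phosphate-HCl pH 7.6. LDH read at 340 nm over 6 min in medium and lysate, in duplicate. Extracellular activity given as % of total; means ± SD, n = 4.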

Data set [5] relates to MDA-MB-231. Description: Cellular uptake in human MDA-MB-231 cells at 5 umol/L after 24 hrs by spectrofluorimetry. Type of data set: ADME, cell-based. The following applies: mda-mb-231, 24 h, 5 µM. Summed up:
(§4)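 Cells exposed 24 h to 5 μmol/L drug. Doxorubicin in whole-cell lysates read fluorimetrically at ex 475/em 553 nm, cell-free blank subtracted. Converted to nmol/mg cell protein via calibration curve. Duplicate measurements; means ± SD, n = 3.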

For data set [6], the system named is H9c2. Description: Antioxidant activity in rat H9c2 cells assessed as intracellular ROS level at 5 umol/L after 24 hrs by DCFDA-AM staining-based spectrofluorimetry. Format: functional, cell-based. Summed up: as §2
Data set [7] deals with MCF7. In words: Antioxidant activity in human MCF7 cells assessed as intramitochondrial ROS level at 5 umol/L after 24 hrs by DCFDA-AM staining-based spectrofluorimetry. Format: functional, cell-based. The method, boiled down: as §1
Data set [8] deals with MDA-MB-231. Description: Drug efflux in human MDA-MB-231 cells at 1 to 100 umol/L incubated for 20 mins prior to compound wash out measured after 10 mins by spectrofluorimetry. Type of data set: ADME, cell-based. The following applies: mda-mb-231, 20 min. The method, boiled down: (§5)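 Doxorubicin in whole-cell lysates measured fluorimetrically at ex 475/em 553 nm, blank subtracted, converted to nmol/mg cell protein by calibration curve. Kinetic values fitted to Michaelis-Menten equation to obtain Vmax and Km.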

In data set [9] the test system is MDA-MB-231. In words: Antioxidant activity in human MDA-MB-231 cells assessed as intramitochondrial ROS level at 5 umol/L after 24 hrs by DCFDA-AM staining-based spectrofluorimetry. Format: functional, cell-based. The method, boiled down:
as §1

Data set [10] relates to H9c2. In words: Drug efflux in rat H9c2 cells at 1 to 100 umol/L incubated for 20 mins prior to compound wash out measured after 10 mins by spectrofluorimetry. Type of data set: ADME, cell-based. The note with it: h9c2, 20 min. Summed up: as §5
In data set [11] the test system is MCF7. Description: Antioxidant activity in human MCF7 cells assessed as intracellular malonyldialdehyde level at 5 umol/L after 24 hrs by spectrofluorimetry. Type of data set: functional, cell-based.
Data set [12] in a line: Cellular uptake in human MCF7 cell nucleus at 5 umol/L after 24 hrs by fluorimetric analysis. Type of data set: ADME, cell-based. The note with it: mcf7, 24 h, 5 µM. Summed up:
(§6)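 Cells incubated 24 h with 5 μmol/L drug. Doxorubicin measured fluorimetrically in nuclear or mitochondrial extracts, in duplicate. Means ± SD, n = 3.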

Data set [13] relates to MDA-MB-231. Description: Antioxidant activity in human MDA-MB-231 cells assessed as intracellular malonyldialdehyde level at 5 umol/L after 24 hrs by spectrofluorimetry. Type of data set: functional, cell-based.
For data set [14], the system named is MDA-MB-231. Description: Antioxidant activity in human MDA-MB-231 cells assessed as intracellular ROS level at 5 umol/L after 24 hrs by DCFDA-AM staining-based spectrofluorimetry. Format: functional, cell-based. The method, boiled down: as §2
For data set [15], the system named is H9c2. Description: Cytotoxicity against rat H9c2 cells assessed as LDH release at 5 umol/L after 24 hrs. The following applies: h9c2, 24 h, 5 µM. Format: cell-based. The method, boiled down: as §3
For orientation: LDH leaks from cells whose membrane has failed.

Data set [16] is described as follows: Cellular uptake in human MDA-MB-231 cell nucleus at 5 umol/L after 24 hrs by fluorimetric analysis. The note with it: mda-mb-231, 24 h, 5 µM. Type of data set: ADME, cell-based. Summed up:
as §6

Data set [17] relates to MCF7. In words: Cellular uptake in human MCF7 cells at 5 umol/L after 24 hrs by spectrofluorimetry. Format: ADME, cell-based. The note with it: mcf7, 24 h, 5 µM. The method, boiled down: as §4
The subject of data set [18] is MCF7. Description: Drug efflux in human MCF7 cells at 1 to 100 umol/L incubated for 20 mins prior to compound wash out measured after 10 mins by spectrofluorimetry. Type of data set: ADME, cell-based. The following applies: mcf7, 20 min. Summed up:
as §5

Data set [19] deals with H9c2. Description: Cellular uptake in rat H9c2 cells at 5 umol/L after 24 hrs by spectrofluorimetry. Format: ADME, cell-based. The note with it: h9c2, 24 h, 5 µM. Summed up:
as §4

Data set [20] concerns MCF7. In words: Cytotoxicity against human MCF7 cells assessed as LDH release at 5 umol/L after 24 hrs. Type of data set: functional, cell-based. Summed up: as §3
Data set [21] is described as follows: Cellular uptake in human MCF7 cell mitochondria at 5 umol/L after 24 hrs by fluorimetric analysis. Type of data set: ADME. The following applies: mcf7, 24 h, 5 µM. The method, boiled down: as §6
Data set [22] in a line: Cellular uptake in rat H9c2 cell mitochondria at 5 umol/L after 24 hrs by fluorimetric analysis. The following applies: h9c2, 24 h, 5 µM. Format: ADME. The method, boiled down:
as §6

Data set [23] is described as follows: Cellular uptake in rat H9c2 cell nucleus at 5 umol/L after 24 hrs by fluorimetric analysis. The note with it: h9c2, 24 h, 5 µM. Type of data set: ADME, cell-based. Summed up: as §6
A short description of data set [24]: Cellular uptake in human MDA-MB-231 cell mitochondria at 5 umol/L after 24 hrs by fluorimetric analysis. The following applies: mda-mb-231, 24 h, 5 µM. Format: ADME. The method, boiled down:
as §6

Take `COc1cccc2c1C(=O)c1c(O)c3c(c(O)c1C2=O)C[C@@](O)(C(=O)CO)C[C@@H]3O[C@H]1C[C@H](N)[C@H](O)[C@H](C)O1` [DOXORUBICIN]: the outcome with H9c2 [1], in the data set on H9c2 [2], in the data set on MCF7 [3], in the data set on MDA-MB-231 [4], in the data set with H9c2 [6] and in the data set with MCF7 [7] was Active. Further, the outcome in the data set on MCF7 [11] and with MCF7 [20] was Active. For the same compound, the inhibition result in the data set filed under Homo sapiens was “Active”. For the same compound, the Drug uptake result in the data set with MDA-MB-231 [5] is given as “Active”; in [12], “Active”; in [16], “Active”; in the data set on MCF7 [17], “Active”; in the data set on H9c2 [19], “Not Active”. Besides, the Km in the data set with MDA-MB-231 [8] was determined as 1.35 nmol/mg; with H9c2 [10], 1.96 nmol/mg; in the data set with MCF7 [18], 1.88 nmol/mg. The Vmax in the data set on MDA-MB-231 [8] stood at 33.11 nmol/min/mg; with H9c2 [10] it was 11.89 nmol/min/mg; in the data set with MCF7 [18], 18.9 nmol/min/mg. For the same compound, the result in the data set with MDA-MB-231 [9], with MDA-MB-231 [13] and in the data set on MDA-MB-231 [14] was inactive. Moreover, the Activity entry in the data set with H9c2 [15] was “Toxic”.

Consider `COc1cc(/C=C/C(=O)OCC(=O)[C@]2(O)Cc3c(O)c4c(c(O)c3[C@@H](O[C@H]3C[C@H](N)[C@H](O)[C@H](C)O3)C2)C(=O)c2c(OC)cccc2C4=O)ccc1O.Cl`, for which the result with H9c2 [1], with H9c2 [2], with MCF7 [3], in the data set on MDA-MB-231 [4], in the data set with H9c2 [6] and with MCF7 [7] was Active. Moreover, the outcome in the data set with MCF7 [11] and in the data set with MCF7 [20] was Active. The inhibition result in the data set filed under Homo sapiens was “Active”. The Drug uptake entry (with MDA-MB-231 [5]; in [21]; in data set [22]; in [23]; in data set [24]; in data set [12]) was “Active” throughout. Further, the Drug uptake result in data set [16] was “Active”; in the data set on MCF7 [17], “Active”; in the data set on H9c2 [19], “Not Active”. Further, the Km in the data set with MDA-MB-231 [8] came to 1.25 nmol/mg; in the data set on H9c2 [10], 2.01 nmol/mg; in the data set on MCF7 [18] it was 1.83 nmol/mg. Further, the Vmax came to 16.53 nmol/min/mg in the data set on MDA-MB-231 [8], 11.7 nmol/min/mg in the data set on H9c2 [10] and 11.1 nmol/min/mg with MCF7 [18]. Moreover, the outcome with MDA-MB-231 [9], in the data set with MDA-MB-231 [13] and with MDA-MB-231 [14] was inactive. In addition, in the data set on H9c2 [15], the Activity entry is “Toxic”.

Take `COc1cccc2c1C(=O)c1c(O)c3c(c(O)c1C2=O)C[C@@](O)(C(=O)COC(=O)/C=C/c1ccc(O)c(O)c1)C[C@@H]3O[C@H]1C[C@H](N)[C@H](O)[C@H](C)O1.Cl`: the outcome in the data set on MDA-MB-231 [4] was inactive. Further, the Drug uptake result with MDA-MB-231 [5], in the data set on MCF7 [17] and in the data set with H9c2 [19] was “Active” in each case. The Activity entry in the data set with H9c2 [15] was “Toxic”. Besides, in the data set on MCF7 [20], the outcome was Active.
